Results of several laboratories.
Lines come from different studies, so protocols differ.
Target: Muscarinic acetylcholine receptor M3 (CHRM3, Homo sapiens, UniProt P20309)
Tested at: 10 µM

| SMILES | read-out | method | inhibition |
| --- | --- | --- | --- |
| O=C(Nc1ccc(S(=O)(=O)N2CCC(Cl)CC2)cc1)c1ccc([N+](=O)[O-])o1 | ligand displacement | radioligand | 13% |
| O=C(c1ccc(F)cc1)N(Cc1ccccc1)C1CCCCC1 | cell-free assay |  | 17% |
| O=C1N=C(N2CCCCN2)S/C1=C\c1ccc(F)cc1O | ligand displacement | radioligand | < 10% |
| CCN(Cc1ccccc1C(F)(F)F)C(=O)C1CCN(S(=O)(=O)c2ccc3[nH]ncc3c2)CC1 | ligand displacement | radioligand | 14% |
| Ic1cccc2cnccc12 | ligand displacement | radioligand | 5% |
| N#Cc1cc(Cn2c(N3CCCC3)nc3ccccc32)ccc1F | ligand displacement |  | -31.1% |
| CCN(CC)c1ccc(C2Nc3ccc(C(=O)c4ccccc4)cc3NC3=C2C(=O)CC(C)(C)C3)cc1 (stereo not drawn) | ligand displacement | radioligand | 43% |
| CCCNc1nc2ccccc2n1Cc1ccc(Cl)cc1 | ligand displacement |  | -39.7% |
| Oc1cccc(Nc2nc(-c3ccc(F)cc3F)cs2)c1 | cell-free assay |  | -16.6% |
